# Measured values from the M2OR odorant receptor database.
# Experiments:
# Conditions in all cases: stereoisomer not certain
# UniProt Q8VGC6 = molecular target: T1, UniProt Q8VGC6
# T1 sequence (whole entry): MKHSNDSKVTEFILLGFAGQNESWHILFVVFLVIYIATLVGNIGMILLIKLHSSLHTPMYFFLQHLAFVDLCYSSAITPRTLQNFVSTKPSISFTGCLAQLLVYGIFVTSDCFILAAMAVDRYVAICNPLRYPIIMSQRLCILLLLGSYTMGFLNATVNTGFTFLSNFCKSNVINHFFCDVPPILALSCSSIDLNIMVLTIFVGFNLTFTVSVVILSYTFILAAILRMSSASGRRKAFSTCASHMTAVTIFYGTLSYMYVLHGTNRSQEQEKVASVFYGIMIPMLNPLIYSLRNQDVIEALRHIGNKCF
# Procedure, shortened: (§1)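 Each entry records the cell line, G-protein, co-transfected protein and tags used. Methods varied with the source, often transient luciferase assays in mammalian cell lines. A receptor–molecule pair is called responsive (active) if the original authors judged its signal statistically different from baseline and non-responsive (inactive) otherwise.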
# UniProt Q8VGJ3 = molecular target: T2, UniProt Q8VGJ3
# T2 sequence (whole entry): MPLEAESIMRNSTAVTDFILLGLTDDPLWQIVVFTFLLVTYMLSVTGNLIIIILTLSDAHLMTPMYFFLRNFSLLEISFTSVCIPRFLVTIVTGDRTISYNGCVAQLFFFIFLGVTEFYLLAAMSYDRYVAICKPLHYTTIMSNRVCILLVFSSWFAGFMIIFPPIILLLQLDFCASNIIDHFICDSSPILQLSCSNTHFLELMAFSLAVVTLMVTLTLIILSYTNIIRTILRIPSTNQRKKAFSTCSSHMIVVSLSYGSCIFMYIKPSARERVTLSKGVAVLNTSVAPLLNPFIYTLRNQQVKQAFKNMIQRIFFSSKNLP
# Procedure, shortened: as §1
# UniProt Q8VGL0 = molecular target: T3, UniProt Q8VGL0
# T3 sequence (whole entry): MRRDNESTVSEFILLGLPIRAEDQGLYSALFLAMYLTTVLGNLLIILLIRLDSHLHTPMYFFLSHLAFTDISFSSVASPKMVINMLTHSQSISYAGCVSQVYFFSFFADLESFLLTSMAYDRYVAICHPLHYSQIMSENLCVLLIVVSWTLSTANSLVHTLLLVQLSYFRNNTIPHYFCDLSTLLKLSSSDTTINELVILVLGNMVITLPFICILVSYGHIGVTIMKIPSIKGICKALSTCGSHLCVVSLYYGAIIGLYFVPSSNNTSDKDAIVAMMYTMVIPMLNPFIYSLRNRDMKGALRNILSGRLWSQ
# Procedure, shortened: as §1
# UniProt Q8VGU3 = molecular target: T4, UniProt Q8VGU3
# T4 sequence (whole entry): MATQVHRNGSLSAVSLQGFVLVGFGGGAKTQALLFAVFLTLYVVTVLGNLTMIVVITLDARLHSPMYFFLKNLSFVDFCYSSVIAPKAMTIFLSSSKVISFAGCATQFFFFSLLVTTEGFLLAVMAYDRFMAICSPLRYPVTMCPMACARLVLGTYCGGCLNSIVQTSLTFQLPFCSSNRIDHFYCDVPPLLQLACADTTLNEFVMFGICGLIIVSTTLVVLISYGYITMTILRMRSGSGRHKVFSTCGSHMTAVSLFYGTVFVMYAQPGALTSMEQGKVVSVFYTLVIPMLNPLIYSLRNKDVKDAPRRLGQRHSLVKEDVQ
# Procedure, shortened: as §1
# UniProt Q8VGV7 = molecular target: T5, UniProt Q8VGV7
# T5 sequence (whole entry): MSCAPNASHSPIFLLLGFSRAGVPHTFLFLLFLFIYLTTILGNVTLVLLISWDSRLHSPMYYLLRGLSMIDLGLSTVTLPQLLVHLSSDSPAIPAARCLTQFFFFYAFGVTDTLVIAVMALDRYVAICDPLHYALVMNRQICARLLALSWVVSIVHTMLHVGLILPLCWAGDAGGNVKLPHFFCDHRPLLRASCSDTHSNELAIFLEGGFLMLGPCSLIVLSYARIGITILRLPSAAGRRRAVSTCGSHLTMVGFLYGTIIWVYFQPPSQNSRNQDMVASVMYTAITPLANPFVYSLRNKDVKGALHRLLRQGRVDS
# Procedure, shortened: as §1
# UniProt Q8VGX3 = molecular target: T6, UniProt Q8VGX3
# T6 sequence (whole entry): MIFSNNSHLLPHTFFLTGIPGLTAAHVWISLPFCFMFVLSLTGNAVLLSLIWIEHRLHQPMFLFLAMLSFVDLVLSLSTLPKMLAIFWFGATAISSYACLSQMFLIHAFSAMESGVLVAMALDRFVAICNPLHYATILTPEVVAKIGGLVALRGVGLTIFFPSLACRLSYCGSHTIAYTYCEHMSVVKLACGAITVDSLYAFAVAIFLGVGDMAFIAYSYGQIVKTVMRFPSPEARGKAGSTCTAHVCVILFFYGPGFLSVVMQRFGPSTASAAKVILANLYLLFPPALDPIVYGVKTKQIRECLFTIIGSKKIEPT
# Procedure, shortened: as §1
# UniProt Q8VGX5 = molecular target: T7, UniProt Q8VGX5
# T7 sequence (whole entry): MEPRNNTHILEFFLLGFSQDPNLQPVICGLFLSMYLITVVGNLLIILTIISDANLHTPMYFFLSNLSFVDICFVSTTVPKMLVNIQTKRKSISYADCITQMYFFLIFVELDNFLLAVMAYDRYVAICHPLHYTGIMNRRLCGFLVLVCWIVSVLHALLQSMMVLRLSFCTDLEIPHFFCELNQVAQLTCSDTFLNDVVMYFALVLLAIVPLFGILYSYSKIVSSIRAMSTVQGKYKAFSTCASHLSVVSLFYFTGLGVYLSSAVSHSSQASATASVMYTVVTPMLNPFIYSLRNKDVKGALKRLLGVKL
# Procedure, shortened: as §1
SMILES,odorant receptor agonist call (UniProt Q8VGC6),odorant receptor agonist call (UniProt Q8VGJ3),odorant receptor agonist call (UniProt Q8VGL0),odorant receptor agonist call (UniProt Q8VGU3),odorant receptor agonist call (UniProt Q8VGV7),odorant receptor agonist call (UniProt Q8VGX3),odorant receptor agonist call (UniProt Q8VGX5)
CC1CC=CCCCCCCCCCC(=O)C1 (configuration not stated),inactive,inactive,inactive,inactive,inactive,inactive,inactive
CCC=CCCCCC=O,inactive,inactive,inactive,inactive,inactive,inactive,inactive
Cc1ccccc1OC(=O)C(C)C,inactive,inactive,inactive,inactive,inactive,inactive,inactive
CCCCCC(C=O)=Cc1ccccc1,inactive,inactive,inactive,inactive,inactive,inactive,inactive
CC(=O)C=CC1=C(C)CCCC1(C)C,inactive,inactive,inactive,inactive,inactive,inactive,active
CCCCCCC(C)O (configuration not stated),inactive,inactive,inactive,inactive,inactive,inactive,inactive
CC(C)=C1CCC(C)CC1=O (configuration not stated),inactive,inactive,inactive,inactive,inactive,inactive,active
CCC=CCCC=CC=O,inactive,inactive,inactive,inactive,inactive,inactive,inactive
C=CC(=C)CCC=C(C)CCC=C(C)C,inactive,inactive,inactive,inactive,inactive,inactive,inactive
CC(CC=O)CCCC(C)(C)O (configuration not stated),inactive,inactive,inactive,inactive,inactive,inactive,inactive
O=C(O)CCCCCBr,inactive,inactive,inactive,inactive,inactive,inactive,inactive
CCOC(=O)C(C)CC (configuration not stated),inactive,inactive,inactive,inactive,inactive,inactive,inactive
OCCCCCCCCCO,inactive,inactive,inactive,inactive,inactive,inactive,inactive
CC1CCC(C(C)C)C(=O)C1 (configuration not stated),inactive,inactive,inactive,inactive,inactive,inactive,inactive
CC(C)CS,inactive,inactive,inactive,inactive,inactive,inactive,inactive
C=C(C)C1CCC2(C)OC2C1 (configuration not stated),inactive,inactive,inactive,inactive,inactive,inactive,inactive
Cc1c(C)c(C)c(C=O)c(C)c1C,inactive,inactive,inactive,inactive,inactive,inactive,inactive
CCCCCOC(=O)CC,inactive,inactive,inactive,inactive,inactive,inactive,inactive
OCC=Cc1ccccc1,inactive,inactive,inactive,inactive,inactive,inactive,inactive
c1ccc2ncccc2c1,inactive,inactive,inactive,inactive,inactive,inactive,active
CCCCCOC(=O)CCC,inactive,inactive,inactive,inactive,inactive,inactive,inactive

SMILES,odorant receptor agonist call (UniProt Q8VGC6),odorant receptor agonist call (UniProt Q8VGJ3),odorant receptor agonist call (UniProt Q8VGL0),odorant receptor agonist call (UniProt Q8VGU3),odorant receptor agonist call (UniProt Q8VGV7),odorant receptor agonist call (UniProt Q8VGX3),odorant receptor agonist call (UniProt Q8VGX5)
CC(=O)OCc1ccc2c(c1)OCO2,active,inactive,inactive,inactive,inactive,inactive,inactive
CCc1ncc(C)nc1CC,inactive,inactive,inactive,inactive,inactive,inactive,inactive
CCc1occc(=O)c1O,inactive,inactive,inactive,inactive,inactive,inactive,active
CCCCCC(=Cc1ccccc1)C(OC)OC,inactive,inactive,inactive,inactive,inactive,inactive,inactive
CCCCCCCCCCCO,inactive,inactive,inactive,inactive,inactive,inactive,inactive
C=CC(=O)CCCCC,inactive,inactive,inactive,inactive,inactive,inactive,inactive
OCCc1ccccc1,inactive,inactive,inactive,inactive,inactive,inactive,active
C=C(C)C1CCC(C)C(O)C1 (configuration not stated),inactive,inactive,active,inactive,inactive,inactive,active
CCc1ccc(O)cc1,inactive,inactive,inactive,inactive,inactive,inactive,inactive
C1CCOC1,inactive,inactive,inactive,inactive,inactive,inactive,inactive
CCCCCCCCOC=O,inactive,inactive,inactive,inactive,inactive,inactive,inactive
COC(OC)c1ccccc1,inactive,inactive,inactive,inactive,inactive,inactive,inactive
CCSCC,inactive,inactive,inactive,inactive,inactive,inactive,inactive
CCCCCCC=CC=O,inactive,inactive,inactive,inactive,inactive,inactive,inactive
O=C(O)CCCCCCCCC(=O)O,inactive,inactive,inactive,inactive,inactive,inactive,inactive
CCN(CC)CC,inactive,inactive,inactive,inactive,inactive,inactive,inactive
CC(C)=CCCC(C)=CCOC(=O)C(C)C,inactive,inactive,inactive,inactive,inactive,inactive,active
COc1nccnc1C,inactive,inactive,inactive,inactive,inactive,inactive,inactive
CSSSC,inactive,inactive,inactive,inactive,inactive,inactive,inactive
CC=C(C)C=O,inactive,inactive,inactive,inactive,inactive,inactive,inactive
